Experimental data from ChEMBL document CHEMBL4316599, “Synthesis, in vitro and in vivo biological evaluation of substituted 3-(5-imidazo[2,1-b]thiazolylmethylene)-2-indolinones as new potent anticancer agents” (Eur J Med Chem, 2019).

Tests used:
Tubulin (Bos taurus) [1] = target: T1, Tubulin (Bos taurus) (UniProt Q6B856+Q862L2+Q862F3); assay: Inhibition of [3H]colchicine binding to bovine brain tubulin at 50 uM after 20 mins relative to control
Summary of the method: (§1)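 Reaction mixtures held 1 μM tubulin, 5 μM [³H]colchicine and test compound at 5 or 50 μM. Read-out was percent inhibition of colchicine binding.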

CNS carcinoma cell = assay: Cytotoxicity against human CNS cancer cells after 48 hrs by SRB assay; assay type: functional
Summary of the method: (§2)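 NCI-60 screen: single-dose pass at 10^-5 M, then a five-concentration assay from 10^-9 to 10^-4 M (highest 100 μM). Exposure was 48 h under standard NCI protocols. GI50, TGI and LC50 were derived per cell line and averaged by subpanel. Repeated tests are the mean of two experiments.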

K562 [2] = assay: Cell cycle arrest in human K562 cells assessed as mitotic index at IC50 by Giemsa staining-based assay (reference value: 3%); assay type: functional
Melanoma cell line = assay: Cytotoxicity against human melanoma cells after 48 hrs by SRB assay; assay type: functional; summary of the method: as §2
Leukemia cell = assay: Cytotoxicity against human leukemia cells after 48 hrs by SRB assay; assay type: functional; summary of the method: as §2
Breast carcinoma cell = assay: Cytotoxicity against human breast cancer cells after 48 hrs by SRB assay; assay type: functional; summary of the method: as §2
NSCLC = assay: Cytotoxicity against human NSCLC cells after 48 hrs by SRB assay; assay type: functional; summary of the method: as §2
Tubulin (Bos taurus) [3] = target: T1, Tubulin (Bos taurus); assay: Inhibition of [3H]colchicine binding to bovine brain tubulin at 5 uM after 20 mins relative to control; summary of the method: as §1
Tubulin = Tubulin (Bos taurus, UniProt Q6B856+Q862L2+Q862F3); assay: Inhibition of bovine brain tubulin polymerization after 20 mins by spectrophotometric analysis
Summary of the method: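 Bovine brain tubulin (10 μM) in glutamate buffer preincubated with varying compound levels at 30 °C, then chilled to 0 °C. GTP added to 0.4 mM final, then warmed to 30 °C. Assembly followed by turbidity at 350 nm. IC50 is the concentration halving the extent of assembly after 20 min.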

K562 [4] = assay: Cytotoxicity against human K562 cells after 16 hrs by SRB assay; details: K562, 16 h
Ovarian carcinoma cell = assay: Cytotoxicity against human ovarian cancer cells after 48 hrs by SRB assay; assay type: functional; summary of the method: as §2
K562 [5] = assay: Cell cycle arrest in human K562 cells assessed as mitotic index at 10 times IC50 by Giemsa staining-based assay (reference value: 3%); assay type: functional
[6] = Cytotoxicity against human COLON cells after 48 hrs by SRB assay; assay type: functional; summary of the method: as §2
Prostatic carcinoma cell = assay: Cytotoxicity against human prostate cancer cells after 48 hrs by SRB assay; assay type: functional; summary of the method: as §2
K562 [7] = assay: Cytotoxicity against human K562 cells after 48 hrs by SRB assay; assay type: functional, cell-based
Renal cancer cell line = assay: Cytotoxicity against human renal cancer cells after 48 hrs by SRB assay; assay type: functional; summary of the method: as §2
K562 [8] = assay: Cell cycle arrest in human K562 cells assessed as mitotic index at 5 times IC50 by Giemsa staining-based assay (reference value: 3%); assay type: functional
[9] = read-out: LC50 (the source's name)

COc1nc2sc(C)cn2c1/C=C1/C(=O)Nc2ccccc21
inhibition (Tubulin (Bos taurus) [1]): 81% | GI50 (CNS carcinoma cell): 1.97 µM | TGI (CNS carcinoma cell): 40.1 µM | CC50 (CNS carcinoma cell; [9]): 87.9 µM | Activity (K562 [2]): 42% | GI50 (Melanoma cell line): 16.2 µM | TGI (Melanoma cell line): 74.8 µM | CC50 (Melanoma cell line; [9]): 94.9 µM | GI50 (Leukemia cell): 0.5 µM | LC50 (Leukemia cell): 93.7 µM | TGI (Leukemia cell): 7.25 µM | GI50 (Breast carcinoma cell): 2.52 µM | TGI (Breast carcinoma cell): 67.3 µM | GI50 (NSCLC): 5.68 µM | LC50 (NSCLC): 99 µM | TGI (NSCLC): 65.2 µM | inhibition (Tubulin (Bos taurus) [3]): 39% | IC50 (Tubulin): 3.4 µM | IC50 (K562 [4]): 1 µM | GI50 (Ovarian carcinoma cell): 6.29 µM | LC50 (50% lethal concentration) (Ovarian carcinoma cell): 96.3 µM | TGI (Ovarian carcinoma cell): 55.6 µM | Activity (K562 [5]): 80% | GI50 [6]: 0.8 µM | TGI [6]: 56.8 µM | CC50 [6, 9]: 93.3 µM | GI50 (Prostatic carcinoma cell): 2.09 µM | TGI (Prostatic carcinoma cell): 45 µM | Activity (K562 [7]): Dose-dependent effect | GI50 (Renal cancer cell line): 3.53 µM | TGI (Renal cancer cell line): 67.6 µM | Activity (K562 [8]): 61%
